pEC50: −log10 of the molar value. Activity calls are given as the source filed them.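 Rule for the calls: active = mean EC50 of 20 µM or lower; inactive = the rest.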
Molecular target: CHO-CHOP luciferase reporter, UPR apoptotic arm activation
Experiment: activators of PERK-eIF2a-CHOP apoptotic UPR arm, SAR follow-up, cell-based, CHO-CHOP line, luminescence, set 2 (AID 588594)
Outline: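 Control set: tunicamycin 10 µg/mL final as high control, DMSO only as low control; Material: CHO cells, stable CHOP luciferase reporter; Timing: overnight seeding, then 6 h compound exposure, 37 °C; Signal: luminescence after Steady-Glo luciferase reagent addition; Dosing: dose-response series, DMSO ≤1%.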

SMILES	pEC50	EC50
O=C(Nc1nc2c(F)ccc(F)c2s1)c1ccccn1	5.18	–
CC1(C)CCN(S(=O)(=O)c2ccc(NC(=O)c3cccc([N+](=O)[O-])c3)cc2)CC1	–	> 80 µM (inactive)
O=C(Nc1nc2cccc(F)c2s1)c1ccccn1	5.15	–
O=C(Nc1nc2cc(F)cc(F)c2s1)c1ccccn1	5.16	–
Cn1c([N+](=O)[O-])cnc1C(=O)Nc1ccc(S(=O)(=O)N2CCC(C)(C)CC2)cc1	–	> 77.5 µM (inactive)
O=C(Nc1nc2ccc(Cl)cc2s1)c1ccccn1	5.22	–
CC1(C)CCN(S(=O)(=O)c2ccc(NC(=O)c3ccc(C(F)(F)F)o3)cc2)CC1	–	> 80 µM (inactive)
O=C(Nc1nc2c(F)c(F)ccc2s1)c1ccccn1	5.01	–
O=C(Nc1nc2cc(F)c(F)cc2s1)c1ccccn1	5.08	–
O=C(Nc1nc2cc(F)ccc2s1)c1ccccn1	5.15	–

Other lines, results leading:

pEC50	EC50	SMILES
6.17	–	CC(C)(C)C1CCN(S(=O)(=O)c2ccc(NC(=O)c3ccc([N+](=O)[O-])o3)cc2)CC1
5.33	–	O=C(Nc1nc2ccc(C(F)(F)F)cc2s1)c1ccccn1
6.14	–	O=C(Nc1ccc(S(=O)(=O)N2CCC3(CCCCC3)CC2)cc1)c1ccc([N+](=O)[O-])o1
5.87	–	CC1CN(S(=O)(=O)c2ccc(NC(=O)c3ccc([N+](=O)[O-])o3)cc2)CC(C)O1 (stereo not drawn)
5.92	–	O=C(Nc1ccc(S(=O)(=O)C2CCOCC2)cc1)c1ccc([N+](=O)[O-])o1
6.13	–	O=C(Nc1ccc(S(=O)(=O)N2CCC(Cl)CC2)cc1)c1ccc([N+](=O)[O-])o1
5.25	–	O=C(Nc1nc2ccc(F)c(F)c2s1)c1ccccn1
6.11	–	O=C(Nc1ccc(S(=O)(=O)N2CCC(F)CC2)cc1)c1ccc([N+](=O)[O-])o1

Source: PubChem BioAssay AID588594 (Sanford-Burnham Center for Chemical Genomics, 2011)
